In ChEMBL document CHEMBL3596093, “Synthesis and antimicrobial evaluation of 5-aryl-1,2,4-triazole-3-thione derivatives containing a rhodanine moiety” (2015):
Values after ≈ are worked out from the molar mass of the structure shown.

How the values were obtained:
Candida albicans = test: Antifungal activity against Candida albicans 7535 after 24 hrs by two-fold serial dilution method; type: functional; settings: Candida albicans, 7535, 24 h
Staphylococcus aureus [1] = test: Bactericidal activity against Staphylococcus aureus KCTC 209 after 24 hrs by agar plate method; type: functional; settings: KCTC 209, 24 h
In short: (§1)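 Samples of 5 µL from MIC wells with no visible growth were plated onto fresh Mueller-Hinton agar and incubated a further 24 h at 37 °C. MBC is the lowest concentration giving no visible colony growth on the agar. Assays were run in triplicate.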

Escherichia coli [2] = test: Ratio of MBC to MIC for Escherichia coli KCTC 1924; type: functional
In short: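 The ratio divides MBC by MIC for the same strain. MIC comes from two-fold broth microdilution in Mueller-Hinton broth (about 10^5 CFU/mL, 37 °C, 24 h, absorbance at 630 nm). MBC comes from subculturing 5 µL from clear wells onto Mueller-Hinton agar for another 24 h at 37 °C, taken as the lowest concentration with no colonies.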

Staphylococcus aureus [3] = test: Antibacterial activity against Staphylococcus aureus RN4220 after 24 hrs by two-fold serial dilution method; type: functional; settings: RN4220, 24 h
In short: (§2)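 Broth microdilution MIC. Bacteria grown to mid-log phase in Mueller-Hinton broth, diluted 1000-fold, about 10^5 CFU/mL. Compounds from DMSO stocks, two-fold serial dilution from a final 64 µg/mL. Incubation at 37 °C for 24 h. Growth read as absorbance at 630 nm on a microplate reader. Run in triplicate.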

Streptococcus mutans [4] = test: Antibacterial activity against Streptococcus mutans 3065 after 24 hrs by two-fold serial dilution method; type: functional; settings: Streptococcus mutans, 3065, 24 h
In short: (§3)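 Strains grown to mid-log phase in Mueller-Hinton broth, then diluted 1000-fold in the same broth to about 10^5 CFU/mL. Compounds were made up as DMSO stocks and two-fold serially diluted from a final top concentration of 64 µg/mL. Incubation was 37 °C for 24 h. Growth was read as absorbance at 630 nm on a microplate reader. MIC assays were run in triplicate.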

Staphylococcus aureus [5] = test: Antibacterial activity against methicillin-resistant Staphylococcus aureus CCARM 3506 after 24 hrs by two-fold serial dilution method; type: functional; settings: CCARM 3506, 24 h; in short: as §2
Pseudomonas aeruginosa [6] = test: Antibacterial activity against Pseudomonas aeruginosa 2004 after 24 hrs by two-fold serial dilution method; type: functional; settings: Pseudomonas aeruginosa, 2004, 24 h; in short: as §3
Staphylococcus aureus [7] = test: Antibacterial activity against methicillin-resistant Staphylococcus aureus CCARM 3167 after 24 hrs by two-fold serial dilution method; type: functional; settings: CCARM 3167, 24 h; in short: as §2
Escherichia coli [8] = test: Antibacterial activity against Escherichia coli KCTC 1924 after 24 hrs by two-fold serial dilution method; type: functional; settings: KCTC 1924, 24 h; in short: as §3
Staphylococcus aureus [9] = test: Bactericidal activity against methicillin-resistant Staphylococcus aureus CCARM 3506 after 24 hrs by agar plate method; type: functional; settings: CCARM 3506, 24 h
In short: (§4)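 5 µL from each well without visible growth plated on fresh Mueller-Hinton agar, then 37 °C for a further 24 h. MBC is the lowest concentration giving no visible colonies. Run in triplicate.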

Pseudomonas aeruginosa [10] = test: Antibacterial activity against Pseudomonas aeruginosa 2742 after 24 hrs by two-fold serial dilution method; type: functional; settings: Pseudomonas aeruginosa, 2742, 24 h; in short: as §3
Staphylococcus aureus [11] = test: Bactericidal activity against Staphylococcus aureus RN4220 after 24 hrs by agar plate method; type: functional; settings: RN4220, 24 h; in short: as §1
Staphylococcus aureus [12] = test: Antibacterial activity against quinolone-resistant Staphylococcus aureus CCARM 3505 after 24 hrs by two-fold serial dilution method; type: functional; settings: CCARM 3505, 24 h; in short: as §2
Escherichia coli [13] = test: Antibacterial activity against Escherichia coli CCARM 1356 after 24 hrs by two-fold serial dilution method; type: functional; settings: CCARM 1356, 24 h; in short: as §3
Salmonella typhimurium = test: Antibacterial activity against Salmonella typhimurium 2421 after 24 hrs by two-fold serial dilution method; type: functional, Salmonella enterica subsp. enterica serovar Typhimurium; settings: Salmonella enterica, 2421, 24 h; in short: as §3
Staphylococcus aureus [14] = test: Bactericidal activity against quinolone-resistant Staphylococcus aureus CCARM 3519 after 24 hrs by agar plate method; type: functional; settings: CCARM 3519, 24 h; in short: as §4
Streptococcus mutans [15] = test: Bactericidal activity against Streptococcus mutans 3065 after 24 hrs by agar plate method; type: functional; settings: Streptococcus mutans, 3065, 24 h; in short: as §1
Staphylococcus aureus [16] = test: Antibacterial activity against quinolone-resistant Staphylococcus aureus CCARM 3519 after 24 hrs by two-fold serial dilution method; type: functional; settings: CCARM 3519, 24 h; in short: as §2
Staphylococcus aureus [17] = test: Bactericidal activity against methicillin-resistant Staphylococcus aureus CCARM 3167 after 24 hrs by agar plate method; type: functional; settings: CCARM 3167, 24 h; in short: as §4
Escherichia coli [18] = test: Bactericidal activity against Escherichia coli KCTC 1924 after 24 hrs by agar plate method; type: functional; settings: KCTC 1924, 24 h; in short: as §1
Staphylococcus aureus [19] = test: Bactericidal activity against Staphylococcus aureus KCTC 503 after 24 hrs by agar plate method; type: functional; settings: KCTC 503, 24 h; in short: as §4
Staphylococcus aureus [20] = test: Antibacterial activity against Staphylococcus aureus KCTC 209 after 24 hrs by two-fold serial dilution method; type: functional; settings: KCTC 209, 24 h; in short: as §3
Staphylococcus aureus [21] = test: Antibacterial activity against Staphylococcus aureus KCTC 503 after 24 hrs by two-fold serial dilution method; type: functional; settings: KCTC 503, 24 h; in short: as §3
Staphylococcus aureus [22] = test: Bactericidal activity against quinolone-resistant Staphylococcus aureus CCARM 3505 after 24 hrs by agar plate method; type: functional; settings: CCARM 3505, 24 h; in short: as §4

| Structure (SMILES) | MIC (Candida albicans) [µg/mL] | MBC (Staphylococcus aureus [1]) [µg/mL] | MIC (Staphylococcus aureus [3]) [µg/mL] | MIC (Streptococcus mutans [4]) [µg/mL] | MIC (Staphylococcus aureus [5]) [µg/mL] | MIC (Pseudomonas aeruginosa [6]) [µg/mL] | MIC (Staphylococcus aureus [7]) [µg/mL] | MIC (Escherichia coli [8]) [µg/mL] | MBC (Staphylococcus aureus [9]) [µg/mL] | MIC (Pseudomonas aeruginosa [10]) [µg/mL] | MBC (Staphylococcus aureus [11]) [µg/mL] | MIC (Staphylococcus aureus [12]) [µg/mL] | MIC (Escherichia coli [13]) [µg/mL] | MIC (Salmonella typhimurium) [µg/mL] | MBC (Staphylococcus aureus [14]) [µg/mL] | MBC (Streptococcus mutans [15]) [µg/mL] | MIC (Staphylococcus aureus [16]) [µg/mL] | MBC (Staphylococcus aureus [17]) [µg/mL] | MBC (Escherichia coli [18]) [µg/mL] | MBC (Staphylococcus aureus [19]) [µg/mL] | also measured |
| --- | --- | --- | --- | --- | --- | --- | --- | --- | --- | --- | --- | --- | --- | --- | --- | --- | --- | --- | --- | --- | --- |
| O=C1NC(=S)S/C1=C\c1ccc(/C=N/n2c(-c3ccccc3)n[nH]c2=S)cc1 | > 64 | > 256 | 32 (≈ 75.6 µM) | 16 (≈ 37.8 µM) | 32 (≈ 75.6 µM) | > 128 | 32 (≈ 75.6 µM) | 32 (≈ 75.6 µM) | > 256 | > 128 | > 256 | 32 (≈ 75.6 µM) | > 128 | > 128 | > 256 | > 128 | 32 (≈ 75.6 µM) | > 256 | 128 (≈ 302 µM) | > 256 | Ratio (Escherichia coli [2]): <=4; MIC (Staphylococcus aureus [20]): 64 µg/mL (≈ 151 µM); MIC (Staphylococcus aureus [21]): 32 µg/mL (≈ 75.6 µM); MBC (Staphylococcus aureus [22]): > 256 µg/mL |
| O=C1NC(=S)S/C1=C\c1ccc(/C=N/n2c(-c3ccccc3Cl)n[nH]c2=S)cc1 | > 64 | > 256 | 32 (≈ 69.9 µM) | 16 (≈ 34.9 µM) | 16 (≈ 34.9 µM) | > 128 | 16 (≈ 34.9 µM) | 16 (≈ 34.9 µM) | > 128 | > 128 | > 256 | 16 (≈ 34.9 µM) | > 128 | > 128 | > 128 | > 128 | 16 (≈ 34.9 µM) | > 128 | > 128 | > 256 | MIC (Staphylococcus aureus [20]): 64 µg/mL (≈ 140 µM); MIC (Staphylococcus aureus [21]): 16 µg/mL (≈ 34.9 µM); MBC (Staphylococcus aureus [22]): > 128 µg/mL |
| O=C1NC(=S)S/C1=C\c1ccc(/C=N/n2c(-c3ccccc3Br)n[nH]c2=S)cc1 | > 64 | > 256 | 16 (≈ 31.8 µM) | 16 (≈ 31.8 µM) | 16 (≈ 31.8 µM) | > 128 | 16 (≈ 31.8 µM) | 16 (≈ 31.8 µM) | > 128 | > 128 | 128 (≈ 255 µM) | 16 (≈ 31.8 µM) | > 128 | > 128 | > 128 | > 128 | 16 (≈ 31.8 µM) | > 128 | > 128 | > 128 | MIC (Staphylococcus aureus [20]): 64 µg/mL (≈ 127 µM); MIC (Staphylococcus aureus [21]): 16 µg/mL (≈ 31.8 µM); MBC (Staphylococcus aureus [22]): > 128 µg/mL |
